Data taken from ChEMBL document CHEMBL4699647, “Targeting the Allosteric Pathway That Interconnects the Core-Functional Scaffold and the Distal Phosphorylation Sites for Specific Dephosphorylation of Bcl-2” (J Med Chem, 2020).
Active and inactive are the calls of the source. The rule behind the calls is not given here.

Assays:
[1] = Inhibition of FAM-Bim peptide binding to human full-length N-terminal His6-tagged Bcl2 R106A/R109A mutant expressed in Escherichia coli S12 extract measured after 30 mins by fluorescence polarization assay
[2] = target: T1, Apoptosis regulator Bcl-2 (Homo sapiens, UniProt P10415); assay: Inhibition of FAM-Bim peptide binding to human full-length N-terminal His6-tagged Bcl2 (2 to 206 residues) expressed in Escherichia coli S12 extract measured after 30 mins by fluorescence polarization assay
T1 sequence (P10415 whole entry, the tested form may be a part): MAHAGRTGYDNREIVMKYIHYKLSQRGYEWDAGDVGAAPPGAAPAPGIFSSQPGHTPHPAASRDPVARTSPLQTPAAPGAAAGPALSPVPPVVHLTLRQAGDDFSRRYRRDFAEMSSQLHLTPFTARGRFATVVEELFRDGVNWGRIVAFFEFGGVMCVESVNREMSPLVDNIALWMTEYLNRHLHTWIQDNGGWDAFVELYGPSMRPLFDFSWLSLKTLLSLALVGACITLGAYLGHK

[3] = target: Induced myeloid leukemia cell differentiation protein Mcl-1 (Homo sapiens, UniProt Q07820); assay: Inhibition of FAM-Bim peptide binding to MCl1 (unknown origin) measured after 30 mins by fluorescence polarization assay
Induced myeloid leukemia cell differentiation protein Mcl-1, sequence (Q07820 whole entry): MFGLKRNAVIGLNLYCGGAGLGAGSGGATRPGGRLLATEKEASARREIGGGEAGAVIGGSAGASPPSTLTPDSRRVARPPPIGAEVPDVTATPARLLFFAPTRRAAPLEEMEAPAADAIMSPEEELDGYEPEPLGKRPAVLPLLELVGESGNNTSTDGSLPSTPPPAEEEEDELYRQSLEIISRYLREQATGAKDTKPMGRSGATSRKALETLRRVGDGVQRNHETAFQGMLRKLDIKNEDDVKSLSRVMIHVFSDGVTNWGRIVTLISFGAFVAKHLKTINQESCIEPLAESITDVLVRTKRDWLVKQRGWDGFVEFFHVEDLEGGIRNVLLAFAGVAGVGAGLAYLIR

[4] = Resistance ratio of EC50 for induction of apoptosis in human OCI-AML-3 cells to EC50 for Induction of apoptosis in human MCF7 cells; assay type: functional
[5] = Resistance ratio of EC50 for induction of apoptosis in human OCI-AML-3 cells to EC50 for Induction of apoptosis in human KG-1 cells; assay type: functional
[6] = target: T1, Apoptosis regulator Bcl-2; assay: Induction of BCl-2 dephosphorylation in human OCI-AML-3 cells assessed as increase in Bax expression at 5 to 10 uM measured after 24 hrs by coimmunoprecipitation method; assay type: cell-based; settings: dose microM 5-10, time 24.0 hrs
Procedure, shortened: (§1)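 Cells treated for 24 h, then lysed in 1% CHAPS buffer. 500 μg total protein precleared with protein A-Sepharose, incubated overnight with 5 μg specific antibody, captured on protein A-Sepharose or G-agarose, then immunoblotted. Bax/Bcl-2 complex, pBcl-2 (Ser70) and total Bcl-2 read out; n = 3 independent samples.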

[7] = Resistance ratio of EC50 for induction of apoptosis in human HL-60 cells to EC50 for Induction of apoptosis in human MCF7 cells; assay type: functional
MCF7 = assay: Induction of apoptosis in human MCF7 cells measured after 48 hrs by FITC-Annexin V/PS staining based; assay type: functional, cell-based; settings: MCF7, 48 h
HL-60 = assay: Induction of apoptosis in human HL-60 cells measured after 48 hrs by FITC-Annexin V/PS staining based; assay type: functional, cell-based; settings: HL-60, 48 h
[8] = Resistance ratio of EC50 for induction of apoptosis in human HL-60 cells to EC50 for Induction of apoptosis in human KG-1 cells; assay type: functional
[9] = target: T1, Apoptosis regulator Bcl-2; assay: Induction of BCl-2 dephosphorylation in human HL-60 cells assessed as increase in Bax expression at 5 to 10 uM measured after 24 hrs by coimmunoprecipitation method; assay type: cell-based; settings: dose microM 5-10, time 24.0 hrs; procedure, shortened: as §1
KG-1 = assay: Induction of apoptosis in human KG-1 cells measured after 48 hrs by FITC-Annexin V/PS staining based; assay type: functional, cell-based; settings: KG-1, 48 h
[10] = target: T1, Apoptosis regulator Bcl-2; assay: Induction of BCl-2 dephosphorylation in human OCI-AML-3 cells at 5 to 10 uM measured after 24 hrs by coimmunoprecipitation method; assay type: cell-based; settings: dose microM 5-10, time 24.0 hrs; procedure, shortened: as §1
[11] = target: T1, Apoptosis regulator Bcl-2; assay: Induction of BCl-2 dephosphorylation in human HL-60 cells at 5 to 10 uM measured after 24 hrs by coimmunoprecipitation method; assay type: cell-based; settings: dose microM 5-10, time 24.0 hrs; procedure, shortened: as §1
[12] = target: T1, Apoptosis regulator Bcl-2; assay: Effect on Bcl2 phosphorylation in human HL-60 cells by Western blot analysis
Bcl-2-like protein 1 [13] = target: T2, Bcl-2-like protein 1 (Homo sapiens, UniProt Q07817); assay: Inhibition of FAM-Bim peptide binding to Bcl-xl (unknown origin) measured after 30 mins by fluorescence polarization assay
T2 sequence (Q07817 whole entry): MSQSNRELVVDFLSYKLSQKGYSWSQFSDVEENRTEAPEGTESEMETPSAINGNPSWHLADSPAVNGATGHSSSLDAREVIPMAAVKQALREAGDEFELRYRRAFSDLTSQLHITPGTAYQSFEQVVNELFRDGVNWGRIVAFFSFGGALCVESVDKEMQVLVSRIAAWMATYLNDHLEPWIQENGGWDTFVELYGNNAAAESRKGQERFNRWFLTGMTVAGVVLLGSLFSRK

OCI-AML-3 = assay: Induction of apoptosis in human OCI-AML-3 cells measured after 48 hrs by FITC-Annexin V/PS staining based; assay type: functional, cell-based; settings: OCI-AML-3, 48 h
[14] = target: T1, Apoptosis regulator Bcl-2; assay: Binding affinity to human full-length N-terminal His6-tagged Bcl2 (2 to 206 residues) expressed in Escherichia coli S12 extract after 30 mins using FAM-labelled compound by fluorescence polarization assay
[15] = Binding affinity to human full-length N-terminal His6-tagged prephosphorylated Bcl2 R106A/R109A mutant expressed in Escherichia coli S12 extract after 30 mins using FAM-labelled compound by fluorescence polarization assay
[16] = target: T1, Apoptosis regulator Bcl-2; assay: Binding affinity to human full-length N-terminal His6-tagged prephosphorylated Bcl2 (2 to 206 residues) expressed in Escherichia coli S12 extract after 30 mins using FAM-labelled compound by fluorescence polarization assay
[17] = Binding affinity to human full-length N-terminal His6-tagged Bcl2 R106A/R109A mutant expressed in Escherichia coli S12 extract after 30 mins using FAM-labelled compound by fluorescence polarization assay
[18] = target: T1, Apoptosis regulator Bcl-2; assay: Induction of BCl-2 dephosphorylation in human HL-60 cells at 5 to 15 uM measured after 24 hrs by coimmunoprecipitation method; assay type: cell-based; settings: filed as modulator, dose microM 5-15, time 24.0 hrs; procedure, shortened: as §1
[19] = target: T1, Apoptosis regulator Bcl-2; assay: Induction of BCl-2 dephosphorylation in human HL-60 cells assessed as increase in Bax expression at 5 to 15 uM measured after 24 hrs by coimmunoprecipitation method; assay type: cell-based; settings: filed as modulator, dose microM 5-15, time 24.0 hrs; procedure, shortened: as §1
Bcl-2-like protein 1 [20] = target: T2, Bcl-2-like protein 1; assay: Effect on Bcl-xl phosphorylation in human HL-60 cells at 1 to 30 uM by Western blot analysis; settings: dose microM 1-30
[21] = target: T1, Apoptosis regulator Bcl-2; assay: Induction of BCl-2 dephosphorylation in human HL-60 cells at 1 to 5 uM measured after 24 hrs by coimmunoprecipitation method; assay type: cell-based; settings: dose microM 1-5, time 24.0 hrs; procedure, shortened: as §1
[22] = target: T1, Apoptosis regulator Bcl-2; assay: Induction of BCl-2 dephosphorylation in human OCI-AML-3 cells at 1 to 5 uM measured after 24 hrs by coimmunoprecipitation method; assay type: cell-based; settings: dose microM 1-5, time 24.0 hrs; procedure, shortened: as §1
[23] = Binding affinity to human full-length N-terminal His6-tagged Bcl2 R106A/R109A mutant expressed in Escherichia coli S12 extract by isothermal titration calorimetry
[24] = target: T1, Apoptosis regulator Bcl-2; assay: Induction of BCl-2 dephosphorylation in human OCI-AML-3 cells assessed as increase in Bax expression at 1 to 5 uM measured after 24 hrs by coimmunoprecipitation method; assay type: cell-based; settings: dose microM 1-5, time 24.0 hrs; procedure, shortened: as §1
[25] = target: T1, Apoptosis regulator Bcl-2; assay: Induction of BCl-2 dephosphorylation in human HL-60 cells assessed as increase in Bax expression at 1 to 5 uM measured after 24 hrs by coimmunoprecipitation method; assay type: cell-based; settings: dose microM 1-5, time 24.0 hrs; procedure, shortened: as §1
[26] = Binding affinity to human full-length N-terminal His6-tagged prephosphorylated Bcl2 R106A/R109A mutant expressed in Escherichia coli S12 extract by isothermal titration calorimetry

## N#CC1=C(NCCC(=O)NCc2cccc(C(=O)O)c2)c2ccc(Sc3ccc(Br)cc3)c3cccc(c23)C1=O
[1]
  Ki: 1670 nM
[2]
  Ki: 1020 nM

## CCCCNC1=C(C#N)C(=O)c2cccc3c(Sc4ccc(Br)cc4)ccc1c23
[3]
  Ki: 350 nM
[4]
  Ratio EC50: 5
[5]
  Ratio EC50: 5
[6]
  Activity: inactive
[7]
  Ratio EC50: 5
MCF7
  EC50: 3.1 µM
HL-60
  EC50: 16.9 µM
[8]
  Ratio EC50: 5
[9]
  Activity: inactive
[1]
  Ki: 150 nM
KG-1
  EC50: 2.7 µM
[10]
  Activity: inactive
[2]
  Ki: 210 nM
[11]
  Activity: inactive
[12]
  Activity: inactive
Bcl-2-like protein 1 [13]
  Ki: 550 nM
OCI-AML-3
  EC50: 15.4 µM

## N#CC1=C(NCc2ccc(C(=O)O)cc2)c2ccc(Sc3ccc(Br)cc3)c3cccc(c23)C1=O
[1]
  Ki: 940 nM
[2]
  Ki: 780 nM

## CC[C@H](C)[C@H](NC(=O)[C@H](CCCNC(=N)N)NC(=O)[C@H](CCCNC(=N)N)NC(=O)[C@H](CC(C)C)NC(=O)[C@H](CS)NC(=O)[C@H](CCC(=O)O)NC(=O)[C@H](CO)NC(=O)[C@H](CC(C)C)NC(=O)[C@H](CCCCN)NC(=O)[C@H](CCCCN)NC(=O)[C@@H](NC(=O)[C@H](CO)NC(=O)[C@H](C)NC(=O)[C@H](CC(=O)O)NC(=O)[C@H](CCC(N)=O)NC(=O)[C@@H]1CCCN1C(=O)[C@@H]1CCCN1C(=O)[C@@H](N)CCC(N)=O)[C@@H](C)O)C(=O)NCC(=O)N[C@@H](CC(=O)O)C(=O)N[C@@H](CCC(=O)O)C(=O)N[C@@H](CC(C)C)C(=O)N[C@@H](CC(=O)O)C(=O)N[C@@H](CO)C(=O)N[C@@H](CC(N)=O)C(=O)N[C@@H](CCSC)C(=O)N[C@@H](CCC(=O)O)C(=O)N[C@@H](CC(C)C)C(=O)N[C@@H](CCC(N)=O)C(=O)N[C@@H](CCCNC(=N)N)C(=O)N[C@@H](CCSC)C(=O)N[C@H](C(=O)N[C@@H](C)C(=O)N[C@@H](CC(=O)O)C(=O)N[C@H](C(=O)N[C@@H](CC(=O)O)C(=O)O)C(C)C)[C@@H](C)CC
[14]
  Kd: 19.6 nM
[15]
  Kd: 16.2 nM
[16]
  Kd: 2.1 nM
[17]
  Kd: 15.5 nM

## N#CC1=C(NCCC(=O)NCc2ccc(C(=O)O)cc2)c2ccc(Sc3ccc(Br)cc3)c3cccc(c23)C1=O
[3]
  Ki: 320 nM
[6]; filed as modulator
  Activity: Active
MCF7
  EC50: 5.5 µM
HL-60
  EC50: 3.8 µM
[18]
  Activity: Active
[19]
  Activity: Active
[1]
  Ki: 1650 nM
KG-1
  EC50: 4.9 µM
[10]; filed as modulator
  Activity: Active
[2]
  Ki: 160 nM
Bcl-2-like protein 1 [20]
  Activity: inactive
Bcl-2-like protein 1 [13]
  Ki: 810 nM
OCI-AML-3
  EC50: 4 µM

## N#CC1=C(C#N)c2ccc(Sc3ccc(Br)cc3)c3cccc(c23)C1=O
[3]
  Ki: 490 nM
[1]
  Ki: 1670 nM
[2]
  Ki: 850 nM
Bcl-2-like protein 1 [13]
  Ki: 750 nM

## N#CC1=C(NCCC(=O)NCc2ccccc2C(=O)O)c2ccc(Sc3ccc(Br)cc3)c3cccc(c23)C1=O
[1]
  Ki: 1750 nM
[2]
  Ki: 1350 nM

## CC1(C)CCC(CN2CCN(c3ccc(C(=O)NS(=O)(=O)c4ccc(NCC5CCOCC5)c([N+](=O)[O-])c4)c(Oc4cnc5[nH]ccc5c4)c3)CC2)=C(c2ccc(Cl)cc2)C1 [VENETOCLAX]
[21]
  Activity: inactive
[22]
  Activity: inactive
MCF7
  EC50: 1.35 µM
[23]
  Kd: 4.5 nM
HL-60
  EC50: 8.1 µM
[24]
  Activity: inactive
KG-1
  EC50: 0.85 µM
[25]
  Activity: inactive
[26]
  Kd: 5.5 nM
OCI-AML-3
  EC50: 6.8 µM

## N#CC1=C(NCCC(=O)NCc2ccccc2)c2ccc(Sc3ccc(Br)cc3)c3cccc(c23)C1=O
[3]
  Ki: 560 nM
[6]
  Activity: inactive
MCF7
  EC50: 18.5 µM
HL-60
  EC50: 21.7 µM
[9]
  Activity: inactive
[1]
  Ki: 1880 nM
KG-1
  EC50: 16.8 µM
[10]
  Activity: inactive
[2]
  Ki: 1050 nM
[11]
  Activity: inactive
Bcl-2-like protein 1 [13]
  Ki: 1110 nM
OCI-AML-3
  EC50: 22.3 µM

## CN(C)c1ccc(CNC(=O)CCNC2=C(C#N)C(=O)c3cccc4c(Sc5ccc(Br)cc5)ccc2c34)cc1
[1]
  Ki: 840 nM
[2]
  Ki: 4320 nM

## CC1(C)CCC(c2ccc(Cl)cc2)=C(CN2CCN(c3ccc(C(=O)NS(=O)(=O)c4ccc(N[C@H](CCN5CCOCC5)CSc5ccccc5)c(S(=O)(=O)C(F)(F)F)c4)cc3)CC2)C1 [NAVITOCLAX]
[23]
  Kd: 27.8 nM
[26]
  Kd: 30.6 nM

## N#CC1=C(NCCC(=O)NCCOCCO)c2ccc(Sc3ccc(Br)cc3)c3cccc(c23)C1=O
[1]
  Ki: 770 nM
[2]
  Ki: 810 nM

## N#CC1=C(NCCC(=O)O)c2ccc(Sc3ccc(Br)cc3)c3cccc(c23)C1=O
[1]
  Ki: 1440 nM
[2]
  Ki: 1270 nM
